Measurements reported in ChEMBL document CHEMBL3992526, “Antagonizing NOD2 Signaling with Conjugates of Paclitaxel and Muramyl Dipeptide Derivatives Sensitizes Paclitaxel Therapy and Significantly Prevents Tumor Metastasis” (J Med Chem, 2017).
The source made the active and inactive calls. The calls are words filed in the database; no cut-off is given here.

Columns and labels:
[1] = Cytotoxicity against HEK-Blue cells expressing human NOD2 assessed as reduction in cell growth at 1.5625 to 50000 nM preincubated for 3 hrs followed by MDP-stimulation for 20 hrs by SRB assay; type: cell-based; conditions: 50 µM
[2] = molecular target: T1, Nucleotide-binding oligomerization domain-containing protein 2 (Homo sapiens, UniProt Q9HC29); experiment: Activation of human NOD2 signaling expressed in HEK-Blue cells incubated for 3 hrs by spectrophotometry based SEAP reporter gene assay; type: cell-based
[3] = molecular target: T1, Nucleotide-binding oligomerization domain-containing protein 2; experiment: Inhibition of MDP-induced human NOD2 signaling expressed in HEK-Blue cells preincubated for 3 hrs followed by MDP-stimulation for 20 hrs by spectrophotometry based SEAP reporter gene assay; type: cell-based
[4] = Cytotoxicity against HEK-Blue cells expressing human NOD2 assessed as reduction in cell growth at 1.5625 to 50000 nM incubated for 3 hrs by SRB assay; type: cell-based; conditions: 50 µM
[5] = test system: Lewis lung carcinoma cell line; experiment: Antitumor activity against mouse LLC cells implanted in iv dosed C57BL/6N mouse assessed as tumor growth inhibition; type: functional, organism-based
[6] = AUC (0 to t) in tumor of LLC tumor bearing C57BL/6N mouse assessed as MDA-linker level at 30 mg/kg, iv up to 24 hrs by LC-MS/MS analysis; type: ADME, organism-based, Neoplasm; conditions: in vivo
Method in brief: (§1)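 LLC tumor-bearing mice received a single iv injection at 30 mg/kg; tumor tissue was sampled over time and assayed for intact conjugate and its metabolites PTX and MDA-linker. Tmax in h and Cmax in nmol/g tumor were reported, n=5 mice.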

[7] = Cmax in tumor of LLC tumor bearing C57BL/6N mouse at 30 mg/kg, iv by LC-MS/MS analysis; type: ADME, organism-based, Neoplasm; set-up: dose 30 mg/kg, route intravenous; conditions: in vivo; method in brief: as §1
[8] = Tmax in tumor of LLC tumor bearing C57BL/6N mouse assessed as paclitaxel level at 30 mg/kg, iv by LC-MS/MS analysis; type: ADME, organism-based, Neoplasm; conditions: in vivo; method in brief: as §1
[9] = Cmax in tumor of LLC tumor bearing C57BL/6N mouse assessed as MDA-linker level at 30 mg/kg, iv by LC-MS/MS analysis; type: ADME, organism-based, Neoplasm; set-up: dose 30 mg/kg, route intravenous; conditions: in vivo; method in brief: as §1
[10] = AUC (0 to t) in tumor of LLC tumor bearing C57BL/6N mouse at 30 mg/kg, iv up to 24 hrs by LC-MS/MS analysis; type: ADME, organism-based, Neoplasm; conditions: in vivo; method in brief: as §1
[11] = Tmax in tumor of LLC tumor bearing C57BL/6N mouse assessed as MDA-linker level at 30 mg/kg, iv by LC-MS/MS analysis; type: ADME, organism-based, Neoplasm; conditions: in vivo; method in brief: as §1
[12] = Cmax in tumor of LLC tumor bearing C57BL/6N mouse assessed as paclitaxel level at 30 mg/kg, iv by LC-MS/MS analysis; type: ADME, organism-based, Neoplasm; set-up: dose 30 mg/kg, route intravenous; conditions: in vivo; method in brief: as §1
[13] = AUC (0 to t) in tumor of LLC tumor bearing C57BL/6N mouse assessed as paclitaxel level at 30 mg/kg, iv up to 24 hrs by LC-MS/MS analysis; type: ADME, organism-based, Neoplasm; conditions: in vivo; method in brief: as §1
[14] = Cmax in tumor of LLC tumor bearing C57BL/6N mouse at 18 mg/kg, iv by LC-MS/MS analysis; type: ADME, organism-based, Neoplasm; set-up: dose 18 mg/kg, route intravenous; conditions: in vivo
Method in brief: (§2)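 Tumour-tissue pharmacokinetics in LLC tumour-bearing mice after a single iv injection of PTX at 18 mg/kg, equimolar to the conjugate at 30 mg/kg. Analyte concentrations were measured in tumour tissue over time (n=5 mice). Tmax is given in h and Cmax in nmol/g.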

[15] = Tmax in tumor of LLC tumor bearing C57BL/6N mouse at 18 mg/kg, iv by LC-MS/MS analysis; type: ADME, organism-based, Neoplasm
Method in brief: (§3)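 Mice bearing LLC tumors were given a single iv injection at equimolar doses: the conjugate at 30 mg/kg or paclitaxel at 18 mg/kg. Tumor tissue was sampled over time. Intact conjugate, released paclitaxel and MDA-linker were quantified in tumor tissue (nmol/g). Tmax and Cmax were taken from tumor concentration profiles, n=5 per group.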

[16] = Drug level in tumor of LLC tumor bearing C57BL/6N mouse treated with MTC-220 at 30 mg/kg, iv up to 24 hrs by LC-MS/MS analysis relative to paclitaxel alone; type: ADME, organism-based, Neoplasm; conditions: in vivo; method in brief: as §3
[17] = AUC (0 to t) in tumor of LLC tumor bearing C57BL/6N mouse at 18 mg/kg, iv up to 24 hrs by LC-MS/MS analysis; type: ADME, organism-based, Neoplasm; conditions: in vivo; method in brief: as §2
[18] = molecular target: T1, Nucleotide-binding oligomerization domain-containing protein 2; experiment: Inhibition of NOD2 signaling in human PBMC derived macrophages assessed as inhibition of MDP-induced IL-6 mRNA expression at 1 to 10 uM preincubated for 1 hr followed by MDP-stimulation for 90 mins by RT-PCR method
[19] = molecular target: T1, Nucleotide-binding oligomerization domain-containing protein 2; experiment: Inhibition of MDP-stimulated NOD2 activation in human PBMC derived macrophages assessed as reduction in NOD2-mediated NF-kB signaling by measuring decrease in IkBalpha level preincubated for 1 hr followed by MDP-stimulation for 1 hr by Western blot method
[20] = molecular target: T1, Nucleotide-binding oligomerization domain-containing protein 2; experiment: Inhibition of MDP-stimulated NOD2 activation in human PBMC derived macrophages assessed as reduction in NOD2-mediated MAPK signaling by measuring decrease in phosphorylated p38 level preincubated for 1 hr followed by MDP-stimulation for 1 hr by Western blot method
[21] = test system: Lewis lung carcinoma cell line; experiment: (§4) Potentiation of paclitaxel-induced antitumor activity against mouse LLC cells implanted in C57BL/6N mouse assessed as reduction in tumor weight at 30 mg/kg, iv administered once in every two days and paclitaxel treatment once in every four days measured 4 weeks after implantation; type: functional, organism-based
[22] = test system: Lewis lung carcinoma cell line; experiment: as §4, with “inhibition of lung” for “reduction in”, “metastasis” for “weight”, “implantation relative to control” for “implantation”; type: functional
[23] = molecular target: T1, Nucleotide-binding oligomerization domain-containing protein 2; experiment: Inhibition of MDP-stimulated human NOD2 activation expressed in HEK-Blue cells assessed as reduction in NOD2-mediated MAPK signaling by measuring decrease in phosphorylated JNK level preincubated for 1 hr followed by MDP-stimulation for 1 hr by Western blot method; type: cell-based
[24] = molecular target: T1, Nucleotide-binding oligomerization domain-containing protein 2; experiment: Inhibition of MDP-stimulated NOD2 activation in human PBMC derived macrophages assessed as reduction in NOD2-mediated MAPK signaling by measuring decrease in phosphorylated JNK level preincubated for 1 hr followed by MDP-stimulation for 1 hr by Western blot method
[25] = Cytotoxicity against HEK-Blue cells expressing human NOD2 assessed as reduction in cell growth at 0.3125 to 10000 nM preincubated for 3 hrs followed by MDP-stimulation for 20 hrs by SRB assay; type: cell-based; conditions: 10 µM
[26] = molecular target: Receptor-interacting serine/threonine-protein kinase 2 (Homo sapiens) (UniProt O43353); experiment: Inhibition of recombinant human N-terminal GST-tagged RIP2 (1 to 299 residues) expressed in baculovirus infected Sf9 cells at 10 uM using MBP as substrate incubated for 60 mins in presence of ATP by ADP-Glo assay
[27] = molecular target: T1, Nucleotide-binding oligomerization domain-containing protein 2; experiment: Inhibition of MDP-stimulated human NOD2 activation expressed in HEK-Blue cells assessed as reduction in NOD2-mediated NF-kB signaling by measuring decrease in IkBalpha level preincubated for 1 hr followed by MDP-stimulation for 1 hr by Western blot method; type: cell-based
[28] = molecular target: T1, Nucleotide-binding oligomerization domain-containing protein 2; experiment: Inhibition of MDP-stimulated NOD2 activation in human PBMC derived macrophages assessed as reduction in NOD2-mediated MAPK signaling by measuring decrease in phosphorylated ERK1/2 level preincubated for 1 hr followed by MDP-stimulation for 1 hr by Western blot method
[29] = molecular target: T1, Nucleotide-binding oligomerization domain-containing protein 2; experiment: Inhibition of MDP-stimulated human NOD2 activation expressed in HEK-Blue cells assessed as reduction in NOD2-mediated MAPK signaling by measuring decrease in phosphorylated ERK1/2 level preincubated for 1 hr followed by MDP-stimulation for 1 hr by Western blot method; type: cell-based
[30] = test system: Lewis lung carcinoma cell line; experiment: Antitumor activity against mouse LLC cells implanted in C57BL/6N mouse assessed as reduction in tumor weight at 30 mg/kg, iv administered once in every two days measured 4 weeks after implantation; type: functional, organism-based
[31] = Cytotoxicity against HEK-Blue cells expressing human NOD2 assessed as reduction in cell growth at 0.3125 to 10000 nM incubated for 3 hrs by SRB assay; type: cell-based; conditions: 10 µM
[32] = test system: Lewis lung carcinoma cell line; experiment: Antitumor activity against mouse LLC cells implanted in C57BL/6N mouse assessed as inhibition of lung tumor metastasis at 30 mg/kg, iv administered once in every two days measured 4 weeks after implantation; type: functional, organism-based
[33] = molecular target: T1, Nucleotide-binding oligomerization domain-containing protein 2; experiment: Inhibition of MDP-stimulated human NOD2 activation expressed in HEK-Blue cells assessed as reduction in NOD2-mediated NF-kB signaling by measuring decrease in phosphorylated RIP2 level preincubated for 1 hr followed by MDP-stimulation for 1 hr by Western blot method; type: cell-based
[34] = molecular target: T1, Nucleotide-binding oligomerization domain-containing protein 2; experiment: Inhibition of MDP-induced human NOD2 signaling expressed in HEK-Blue cells at 10 uM preincubated for 3 hrs followed by MDP-stimulation for 20 hrs by spectrophotometry based SEAP reporter gene assay relative to control; type: cell-based
[35] = molecular target: T1, Nucleotide-binding oligomerization domain-containing protein 2; experiment: Inhibition of MDP-stimulated NOD2 activation in human PBMC derived macrophages assessed as reduction in NOD2-mediated NF-kB signaling by measuring decrease in phosphorylated RIP2 level preincubated for 1 hr followed by MDP-stimulation for 1 hr by Western blot method
[36] = molecular target: T1, Nucleotide-binding oligomerization domain-containing protein 2; experiment: Inhibition of His-tagged and FLAG-tagged NOD2 (unknown origin) self-oligomerization expressed in HEK293T cells at 10 uM preincubated for 1 hr followed by MDP stimulation for 15 mins by co-immunoprecipitation assay; type: cell-based
[37] = molecular target: T1, Nucleotide-binding oligomerization domain-containing protein 2; experiment: Inhibition of MDP-stimulated human NOD2 activation expressed in HEK-Blue cells assessed as reduction in NOD2-mediated MAPK signaling by measuring decrease in phosphorylated p38 level preincubated for 1 hr followed by MDP-stimulation for 1 hr by Western blot method; type: cell-based

T1 sequence (Q9HC29 whole entry, the tested form may be a part): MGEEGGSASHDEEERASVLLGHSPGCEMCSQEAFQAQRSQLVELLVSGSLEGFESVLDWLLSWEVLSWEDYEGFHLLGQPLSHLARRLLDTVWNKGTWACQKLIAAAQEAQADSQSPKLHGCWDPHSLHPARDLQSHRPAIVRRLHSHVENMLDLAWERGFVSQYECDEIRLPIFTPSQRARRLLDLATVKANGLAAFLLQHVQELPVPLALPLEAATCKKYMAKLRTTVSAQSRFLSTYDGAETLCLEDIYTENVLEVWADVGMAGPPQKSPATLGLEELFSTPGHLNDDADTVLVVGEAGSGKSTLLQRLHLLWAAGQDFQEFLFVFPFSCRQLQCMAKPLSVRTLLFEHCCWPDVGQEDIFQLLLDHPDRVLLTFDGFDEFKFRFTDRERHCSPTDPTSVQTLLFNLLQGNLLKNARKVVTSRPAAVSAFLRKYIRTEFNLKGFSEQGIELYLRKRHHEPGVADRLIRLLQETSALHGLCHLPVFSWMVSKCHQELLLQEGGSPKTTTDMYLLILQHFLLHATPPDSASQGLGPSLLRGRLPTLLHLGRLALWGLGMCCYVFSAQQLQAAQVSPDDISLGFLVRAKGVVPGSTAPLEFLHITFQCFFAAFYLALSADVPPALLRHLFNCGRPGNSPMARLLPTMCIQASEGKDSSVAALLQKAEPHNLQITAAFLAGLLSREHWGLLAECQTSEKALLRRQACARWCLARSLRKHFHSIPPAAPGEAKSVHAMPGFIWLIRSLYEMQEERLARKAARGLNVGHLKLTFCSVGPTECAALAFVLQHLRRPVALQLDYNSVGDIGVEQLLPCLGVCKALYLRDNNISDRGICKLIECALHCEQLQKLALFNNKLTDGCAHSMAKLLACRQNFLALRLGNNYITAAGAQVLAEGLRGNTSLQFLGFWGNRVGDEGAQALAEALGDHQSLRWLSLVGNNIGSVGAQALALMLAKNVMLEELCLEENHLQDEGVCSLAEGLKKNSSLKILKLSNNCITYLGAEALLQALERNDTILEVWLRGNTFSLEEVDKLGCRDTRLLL
Receptor-interacting serine/threonine-protein kinase 2 (Homo sapiens), sequence (O43353 whole entry, the tested form may be a part): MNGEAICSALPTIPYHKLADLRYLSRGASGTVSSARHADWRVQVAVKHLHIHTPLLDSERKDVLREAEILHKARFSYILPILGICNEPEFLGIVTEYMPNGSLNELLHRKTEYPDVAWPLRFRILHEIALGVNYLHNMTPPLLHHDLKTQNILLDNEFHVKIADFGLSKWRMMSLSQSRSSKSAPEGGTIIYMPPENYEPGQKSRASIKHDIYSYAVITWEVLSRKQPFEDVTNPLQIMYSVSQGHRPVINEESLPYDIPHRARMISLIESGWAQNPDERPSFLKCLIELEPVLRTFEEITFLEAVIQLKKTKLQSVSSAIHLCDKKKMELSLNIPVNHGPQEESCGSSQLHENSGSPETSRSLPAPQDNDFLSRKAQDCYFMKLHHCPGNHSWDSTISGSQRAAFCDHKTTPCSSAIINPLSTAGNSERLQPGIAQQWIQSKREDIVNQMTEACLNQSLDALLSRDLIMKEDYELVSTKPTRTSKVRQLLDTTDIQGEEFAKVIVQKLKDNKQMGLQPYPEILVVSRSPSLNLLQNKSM

For `C[C@H](NC(=O)/C=C/c1ccc(Cl)cc1)C(=O)N[C@H](CCC(=O)N[C@@H](CCCCNC(=O)CCC(=O)O)C(N)=O)C(N)=O`, the Activity [1] was “Non-Toxic”, the Activity [2] was “inactive” and the “inhibition activity call (active/not active)” value [3] was “inactive”. The Activity [4] was “Non-Toxic” and the TGI [5] was “inactive”.
Compound `CC(=O)O[C@H]1C(=O)[C@@]2(C)[C@H]([C@H](OC(=O)c3ccccc3)[C@]3(O)C[C@H](OC(=O)[C@H](OC(=O)CCC(=O)NCCCC[C@H](NC(=O)CC[C@@H](NC(=O)[C@H](C)NC(=O)/C=C/c4ccc(Cl)cc4)C(N)=O)C(N)=O)[C@@H](NC(=O)c4ccccc4)c4ccccc4)C(C)=C1C3(C)C)[C@]1(OC(C)=O)CO[C@@H]1C[C@@H]2O` has an AUCt [6] of 16.27 nmol·h/g, a Cmax [7] of 15.39 nmol/g and a Tmax [8] of 12 h. The Cmax [9] was 1.01 nmol/g, the AUCt [10] was 211.02 nmol·h/g and the Tmax [11] was 10.4 h. The Cmax [12] was 5.83 nmol/g and the AUCt [13] was 89.63 nmol·h/g.
In the case of `CC(=O)O[C@H]1C(=O)[C@@]2(C)[C@H]([C@H](OC(=O)c3ccccc3)[C@]3(O)C[C@H](OC(=O)[C@H](O)[C@@H](NC(=O)c4ccccc4)c4ccccc4)C(C)=C1C3(C)C)[C@]1(OC(C)=O)CO[C@@H]1C[C@@H]2O` [PACLITAXEL], the Cmax [14] is reported as 4.85 nmol/g, the Tmax [15] is reported as 1.05 h and the “fold change (FC)” value [16] is reported as 2. It also gave an AUCt [17] of 46.62 nmol·h/g and an IC50 [3] of 7.94 µM.
With `CC(=O)O[C@H]1C(=O)[C@@]2(C)[C@H]([C@H](OC(=O)c3ccccc3)[C@]3(O)C[C@H](OC(=O)[C@H](OCCC(=O)NCCCC[C@H](NC(=O)CC[C@@H](NC(=O)[C@H](C)NC(=O)/C=C/c4ccc(Cl)cc4)C(N)=O)C(N)=O)[C@@H](NC(=O)c4ccccc4)c4ccccc4)C(C)=C1C3(C)C)[C@]1(OC(C)=O)CO[C@@H]1C[C@@H]2O` the inhibition [18] was “Active”, the inhibition [19] was “Dose-dependent effect” and the inhibition [20] was “Dose-dependent effect”. The TGI [21] was “Active”, the “fold change (FC)” value [22] was 2 and the inhibition [23] was “Dose-dependent effect”. For the same compound, the inhibition [24] was “Dose-dependent effect”, the Activity [25] was “Non-Toxic” and the inhibition [26] was “inactive”. For the same compound, the inhibition [27] was “Dose-dependent effect”, the inhibition [28] was “Dose-dependent effect” and the inhibition [29] was “Dose-dependent effect”. The TGI [30] was “inactive”, the Activity [31] was “Non-Toxic” and the inhibition [32] was “inactive”. For the same compound, the “inhibition activity call (active/not active)” value [3] was “Active”, the inhibition [33] was “Dose-dependent effect” and the inhibition [34] was 50%. For the same compound, the inhibition [35] was “Dose-dependent effect”, the inhibition [36] was “Active” and the inhibition [37] was “Dose-dependent effect”.
